Several values for one entry are separate records, joined by “and”; a condition that tells them apart may be missing. Equal values may be shown once. Read-outs that look alike come from different tables or passages of the source. Marks after values point to notes of the source that are not given here.
Legend:
Format in all cases: binding
WT MelBSt = WT MelBSt (Salmonella typhimurium, UniProt P30878); assay: Thermal denaturation by CD spectroscopy; conditions: for 10% unfolding / 50% unfolding (Tm) / 90% unfolding: WT MelBSt 10 µM, component at 50 mM in CD buffer, ellipticity at 210 nm; for denaturation completed faster than in the absence of salt / ΔTm: WT MelBSt; for denaturation completed faster than in the absence of salt: above 60°C, nonspecific salt effect; for ΔTm: difference in Tm compared with apo
In short: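 Samples sat in a 1-mm cuvette. Ellipticity at 210 nm was recorded from 25–80°C at 1°C intervals, ramping 1°C/min, and expressed as percent unfolded. Tm is the half-maximal ellipticity decrease by curve fitting. Data are SEM; unpaired t test, P<0.05.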

D55C MelBSt mutant = D55C MelBSt mutant (Salmonella typhimurium, UniProt P30878, D55C); assay: Thermal denaturation by CD spectroscopy; conditions: D55C MelBSt 10 µM, component at 50 mM in CD buffer, ellipticity at 210 nm
MelBSt = MelBSt (Salmonella typhimurium, UniProt P30878)
[1] = MelBSt with 50 mM melibiose (MelBSt/Mel binary complex), 15°C
[2] = MelBSt with 50 mM melibiose (MelBSt/Mel binary complex), 20°C
[3] = MelBSt with 50 mM melibiose (MelBSt/Mel binary complex), 25°C
[4] = MelBSt with 50 mM melibiose (MelBSt/Mel binary complex), 30°C
[5] = binding to MelBSt/Mel binary complex

## [K+] [K^+]
WT MelBSt
  10% unfolding: 46.06 ± 0.02 °C
  50% unfolding (Tm): 53.34 ± 0.04 °C
  90% unfolding: 59.94 ± 0.69 °C
  denaturation completed faster than in the absence of salt: 4–5 °C
  ΔTm: 0.05 ^d (>0.05 ^e) °C
D55C MelBSt mutant
  10% unfolding: 46.51 ± 0.71 °C
  50% unfolding (Tm): 56.15 ± 0.16 °C
  90% unfolding: 65.07 ± 0.06 °C

## [Na+] [Na^+]
WT MelBSt
  10% unfolding: 49.07 ± 0.28 °C
  50% unfolding (Tm): 54.83 ± 0.03 °C
  90% unfolding: 60.06 ± 0.29 °C
  denaturation completed faster than in the absence of salt: 4–5 °C
  ΔTm: 1.54 (<0.05) °C
MelBSt; [1]
  Entropy change (−TΔS): -3.009 ± 0.0621 kcal/mol
  Free energy change (ΔG): -5.566 ± 0.0478 kcal/mol
  Kd: 60 ± 10 µM
  ΔH: -2.557 ± 0.014 kcal/mol
MelBSt; [2]
  Entropy change (−TΔS): -1.94 ± 0.0072 kcal/mol
  Free energy change (ΔG): -5.554 ± 0.0406 kcal/mol
  Kd: 70 ± 10 µM
  ΔH: -3.619 ± 0.0359 kcal/mol
MelBSt; [3]
  Entropy change (−TΔS): -0.913 ± 0.0072 kcal/mol
  Free energy change (ΔG): -5.39 ± 0.196 kcal/mol
  Kd: 120 ± 40 µM
  ΔH: -4.479 ± 0.191 kcal/mol
MelBSt; [4]
  Free energy change (ΔG): -5.485 ± 0.177 kcal/mol
  Kd: 120 ± 30 µM
  ΔH: -5.299 ± 0.124 kcal/mol
MelBSt; apo MelBSt
  difference in apo MelBSt binding affinities between Na^+ and melibiose: at least 20 fold
MelBSt; apo MelBSt (main buffer), 15°C
  Entropy change (−TΔS): 4.197 ± 0.311 kcal/mol
  Free energy change (ΔG): -4.345 ± 0.0932 kcal/mol
  Kd: 510 ± 80 µM
  ΔH: -8.544 kcal/mol and -8.544 ± 0.215 kcal/mol
MelBSt; apo MelBSt (main buffer), 20°C
  Entropy change (−TΔS): 2.404 ± 0.0048 kcal/mol
  Free energy change (ΔG): -4.333 ± 0.117 kcal/mol
  Kd: 600 ± 100 µM
  ΔH: -6.74 ± 0.103 kcal/mol
MelBSt; apo MelBSt (main buffer), 25°C
  Entropy change (−TΔS): 0.872 ± 0.0741 kcal/mol
  Free energy change (ΔG): -4.412 ± 0.1 kcal/mol
  Kd: 590 ± 120 µM
  ΔH: -5.284 ± 0.191 kcal/mol
MelBSt; apo MelBSt (main buffer), 30°C
  Entropy change (−TΔS): -0.473 ± 0.387 kcal/mol
  Free energy change (ΔG): -4.302 ± 0.0526 kcal/mol
  Kd: 790 ± 70 µM
  ΔH: -3.829 kcal/mol and -3.829 ± 0.335 kcal/mol
MelBSt; apo MelBSt, from 15°C to 30°C
  ΔΔH: ~4.78 kcal/mol
MelBSt; [5]
  −ΔSConf: 148.74 J/mol·K
  −ΔSMix: 33.00 J/mol·K
  −ΔSSolv: −194.56 J/mol·K
  −ΔSSum at °25 C: −12.82 J/mol·K
MelBSt; binding to apo MelBSt
  −ΔSConf: −354.89 J/mol·K
  −ΔSMix: 33.00 J/mol·K
  −ΔSSolv: 334.13 J/mol·K
  −ΔSSum at °25 C: 12.24 J/mol·K
D55C MelBSt mutant
  10% unfolding: 46.35 ± 0.25 °C
  50% unfolding (Tm): 56.75 ± 0.25 °C
  90% unfolding: 66.51 ± 0.31 °C

Reference: publication PMC8200842 (The Journal of General Physiology, 2021)
